Measured values collected from several papers.
Each line is one published result; the experiments were not run side by side.
NTSR1: Neurotensin receptor type 1 (NTSR1, Homo sapiens, UniProt P30989)
COQ8A: Atypical kinase COQ8A, mitochondrial (COQ8A, Homo sapiens, UniProt Q8NI60)
NR3C2: Mineralocorticoid receptor (NR3C2, Homo sapiens, UniProt P08235)
PIK3CD: Phosphatidylinositol 4,5-bisphosphate 3-kinase catalytic subunit delta isoform (PIK3CD, Homo sapiens, UniProt O00329)

CC(C)(C)OC(=O)N1CCN(Cc2ccn(Cc3ccc(Cl)cc3)c(=O)c2O)CC1 — IC50 (Lysine-specific demethylase 6A (Homo sapiens, UniProt O15550); enzyme activity, inhibitor, AlphaScreen): 5430 nM
COc1cc(/C=C/C(O)=C/C(=O)/C=C/c2ccc(O)cc2)ccc1O — Kd (Sarcoplasmic/endoplasmic reticulum calcium ATPase 1 (ATP2A1, Oryctolagus cuniculus, UniProt P04191); binding, fluorescence; pH 7.2): 8000 nM
CC(C)Oc1ccc(S(=O)(=O)c2ccc(Oc3cc(OCC(N)=O)c(C(=O)C(Cl)Cl)cc3[N+](=O)[O-])cc2)cc1 — IC50 ([Pyruvate dehydrogenase (acetyl-transferring)] kinase isozyme 1, mitochondrial (PDK1, Homo sapiens, UniProt Q15118); enzyme activity, inhibitor, ATP luminescence): 140 nM
COc1ccccc1C1CCN(c2nc(C3(C(F)(F)F)CCCC3)nc3ccc(N(C)CCO)cc23)CC1 — EC50 (NTSR1; β-arrestin recruitment, agonist): 18000 nM
COc1ccc2c(c1)CCc1c-2n[nH]c1C(=O)N1CCc2nc3cc(-c4ccccc4)[nH]n3c(=O)c2C1 — IC50 (COQ8A; ligand displacement, TR-FRET): 2730 nM
C[C@]12CCC(=O)C=C1CC[C@@H]1[C@@H]2[C@@H](O)C[C@@]2(C=O)[C@H]1CC[C@]2(O)C(=O)CO — EC50 (NR3C2; reporter gene, agonist, luciferase): 19.6 nM
Cc1nc(Nc2ccc3c(c2)C(C)(C)C(=O)N3C)c2ccccc2n1 — IC50 (PIK3CD; enzyme activity, inhibitor, ADP detection): 719 nM
CCc1ccc(NC(=O)CSc2nc(-c3ccc(C)cc3)nc3c2Cc2c(CO)cnc(C)c2O3)cc1 — IC50 (COQ8A; ligand displacement, TR-FRET): 8630 nM
COc1cc2ncnc(Nc3ccc4c(c3)/C(=C/c3cccc(Cl)c3)C(=O)N4C)c2cc1OC — IC50 (PIK3CD; enzyme activity, inhibitor, ADP detection): 628 nM
CCc1ccc(NC(=O)CSc2nc(-c3cccc(OC)c3)nc3c2Cc2c(CO)cnc(C)c2O3)cc1 — IC50 (COQ8A; ligand displacement, TR-FRET): 2170 nM
Cc1nc(N(C)c2ccc3c(c2)/C(=C/c2ccccc2Cl)C(=O)N3C)c2ccccc2n1 — IC50 (PIK3CD; enzyme activity, inhibitor, ADP detection): > 1000 nM
CC1(C)CCC(CN2CCN(c3ccc(C(=O)NS(=O)(=O)c4ccc(NCC5CCOCC5)c([N+](=O)[O-])c4)c(Oc4cnc5[nH]ccc5c4)c3)CC2)=C(c2ccc(Cl)cc2)C1 — IC50 (COQ8A; ligand displacement, TR-FRET): 6110 nM
Cc1nc(Nc2ccc3c(c2)/C(=C/c2ccccc2Cl)C(=O)N3)c2ccccc2n1 — IC50 (PIK3CD; enzyme activity, inhibitor, ADP detection): 578 nM
C[C@]12CCC(=O)C=C1CC[C@@H]1[C@@H]2[C@@H](O)C[C@]2(CO)[C@@H](C(=O)CO)CC[C@@H]12 — EC50 (NR3C2; reporter gene, agonist, luciferase): 56 nM
COc1cc2ncnc(N(C)c3ccc4c(c3)/C(=C/c3ccccc3)C(=O)N4C)c2cc1OC (mixture of isomers) — IC50 (PIK3CD; enzyme activity, inhibitor, ADP detection): 416 nM
NC(=O)c1ncc(N2CCCCC2)nc1Nc1ccc(C2CCN(C[C@H]3CCN(c4ccc5c(c4)C(=O)N(C4CCC(=O)NC4=O)C5=O)C3)CC2)cc1 (stereo partly drawn) — Kd (Tyrosine-protein kinase BTK (BTK, Homo sapiens, UniProt Q06187, L528W); binding, SPR): 88 nM
COc1cc2ncnc(Nc3ccc4c(c3)/C(=C/c3ccccc3)C(=O)N4)c2cc1OC — IC50 (PIK3CD; enzyme activity, inhibitor, ADP detection): 700 nM
COc1ccccc1C1CCN(c2nc(C3(F)CC3)nc3ccc(N(C)CCN4CCOCC4)cc23)CC1 — EC50 (NTSR1; β-arrestin recruitment, agonist): 7460 nM
